Reference: ChEMBL document CHEMBL1125336, “New bronchodilators. 1. 1,5-Substituted 1H-imidazo[4,5-c]quinolin-4(5H)-ones” (J Med Chem, 1992)

What was measured:
Cavia porcellus [1] = species on record: Cavia porcellus; test: Inhibition of the Schulz-Dale (SD) reaction-induced contraction in trachea of guinea pig; type: functional
Procedure, shortened: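 Tracheal zig-zag strips from passively sensitized guinea pigs, equilibrated 1 h in Krebs-Henseleit under 95% O2-5% CO2 at 37 °C. Contraction induced by OA at 10 µg/mL final bath concentration. Drug added cumulatively at 7-min intervals once contraction reached plateau; isotonic recording, relaxation scaled to papaverine maximum. Triplicate curves with 4–5 concentrations; IC50 by logit-log fit.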

Cavia porcellus [2] = test: Effect on collapse time of antigen-induced bronchospasm in passively sensitized guinea pigs (at 50 mg/kg, po).MCT for untreated animals is 254+/-18.; type: functional
Mus musculus = test: Acute lethal toxicity (minimum lethal dose; MLD, po) in mice.; type: organism-based; details: in vivo
Procedure, shortened: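 Male dd mice (20–25 g), n = 3 per dose, given compound orally. Deaths observed for 7 days; MLD taken as the dose killing at least one mouse.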

Cavia porcellus [3] = test: Effect on left ventricular dP/dtmax 5(mins) after intravenous administration in anesthetized guinea pigs after a intravenous administration of 3 mg/kg; type: functional, Heart left ventricle
Procedure, shortened: (§1)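 Male guinea pigs anesthetized with pentobarbital sodium (50 mg/kg ip), ventilated via tracheotomy with room air (60/min, 10 mL/kg). Left-ventricular cannula via left common carotid to a pressure transducer for LVP and LV dP/dtmax; heart rate triggered by LVP. Drug given iv through the left jugular vein, vehicle PEG 400 diluted with saline. Change expressed as % of pretreatment value; mean ± SEM, n = 5.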

Cavia porcellus [4] = test: Effect on collapse time of antigen-induced bronchospasm in passively sensitized guinea pigs (at 25 mg/kg, po). MCT for untreated animals is 254+/-18; type: functional
Cavia porcellus [5] = test: Effect on left ventricular dP/dtmax 0(mins) after intravenous administration in anesthetized guinea pigs after a intravenous administration of 3 mg/kg; type: functional, Heart left ventricle; procedure, shortened: as §1
Cavia porcellus [6] = test: Effect on left ventricular dP/dtmax 1(mins) after intravenous administration in anesthetized guinea pigs after a intravenous administration of 3 mg/kg; type: functional, Heart left ventricle; procedure, shortened: as §1
Cavia porcellus [7] = species on record: Cavia porcellus; test: Inhibitory effect on spasmogen (carbachol) induced contraction of guinea pig tracheal strips.; type: functional; details: Trachea
Procedure, shortened: (§2)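 Zig-zag tracheal strips from normal guinea pigs, equilibrated 1 h in Krebs–Henseleit (95% O2/5% CO2, 37 °C). Contracted with carbachol 3 × 10⁻⁶ mol final, histamine 3 × 10⁻⁵ mol, or LTD4 50 µg/mL. Drug added cumulatively every 7 min after the plateau; isotonic recording. IC50 for 50% relaxation by least-squares regression.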

Cavia porcellus [8] = species on record: Cavia porcellus; test: Inhibitory effect on spasmogen (histamine) induced contraction of guinea pig tracheal strips.; type: functional; details: Trachea; procedure, shortened: as §2
Cavia porcellus [9] = species on record: Cavia porcellus; test: Inhibitory effect on spasmogen (leukotriene, LTD4) induced contraction of guinea pig tracheal strips.; type: functional; details: Trachea; procedure, shortened: as §2
Cavia porcellus [10] = test: Effect on left ventricular dP/dtmax 3(mins) after intravenous administration in anesthetized guinea pigs after a intravenous administration of 3 mg/kg; type: functional, Heart left ventricle; procedure, shortened: as §1
Cavia porcellus [11] = test: Effect on heart rate 0(mins) after intravenous administration in anesthetized guinea pigs after intravenous administration of 3 mg/kg; type: functional; procedure, shortened: as §1
Cavia porcellus [12] = test: Effect on heart rate 1(mins) after intravenous administration in anesthetized guinea pigs after intravenous administration of 3 mg/kg; type: functional; procedure, shortened: as §1
Cavia porcellus [13] = test: Effect on heart rate 3(mins) after intravenous administration in anesthetized guinea pigs after intravenous administration of 3 mg/kg; type: functional; procedure, shortened: as §1
Cavia porcellus [14] = test: Effect on heart rate 5(mins) after intravenous administration in anesthetized guinea pigs after intravenous administration of 3 mg/kg; type: functional; procedure, shortened: as §1
Cavia porcellus [15] = test: Effect of the compound (intravenous administration) on anaphylactic bronchoconstriction in passively sensitized guinea pigs.; type: functional; details: Lung
Procedure, shortened: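 Male Hartley guinea pigs (350–450 g) passively sensitized ip with rabbit anti-OA serum 16–24 h before. Urethane anesthesia (1.5 g/kg ip), gallamine 10 mg/kg iv, ventilated 60–70 strokes/min. Konzett–Rössler air overflow after OA challenge 5 mg/kg iv. Compound in PEG 400 diluted with saline, given iv 90 s after challenge. ED50 by linear regression of AUC versus log dose.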

Cavia porcellus [16] = test: Effect of the compound (peroral administration) on anaphylactic bronchoconstriction in passively sensitized guinea pigs.; type: functional; details: Lung, po
Procedure, shortened: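 Male Hartley guinea pigs (350–450 g) passively sensitized ip with rabbit anti-OA serum 16–24 h before. Urethane-anesthetized, gallamine-paralysed, ventilated. Air overflow (Konzett–Rössler) after OA 5 mg/kg iv. Compound suspended in 0.3% Tween 80, given orally 1 h before challenge. ED50 by linear regression of AUC versus log dose.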

Cavia porcellus [17] = test: Effect on left ventricular dP/dtmax 5(mins) after intravenous administration in anesthetized guinea pigs; type: functional, Heart left ventricle
Procedure, shortened: (§3)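 Male guinea pigs under pentobarbital (50 mg/kg ip), tracheotomy, room-air ventilation at 60/min, 10 mL/kg. Carotid cannula advanced into the left ventricle to read LVP and LV dP/dtmax; heart rate triggered from LVP. Single 3 mg/kg iv dose via jugular vein. Values are percent of pretreatment, n = 5.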

Cavia porcellus [18] = test: Effect on heart rate 1(mins) after intravenous administration in anesthetized guinea pigs.; type: functional; procedure, shortened: as §3
Cavia porcellus [19] = test: Effect on heart rate 3(mins) after intravenous administration in anesthetized guinea pigs; type: functional; procedure, shortened: as §3
Cavia porcellus [20] = test: Effect on heart rate 5(mins) after intravenous administration in anesthetized guinea pigs; type: functional; procedure, shortened: as §3
Cavia porcellus [21] = test: Effect on left ventricular dP/dtmax 0(mins) after intravenous administration in anesthetized guinea pigs.; type: functional, Heart left ventricle; procedure, shortened: as §3
Cavia porcellus [22] = test: Effect on left ventricular dP/dtmax 1(mins) after intravenous administration in anesthetized guinea pigs.; type: functional, Heart left ventricle; procedure, shortened: as §3
Cavia porcellus [23] = test: Effect on left ventricular dP/dtmax 3(mins) after intravenous administration in anesthetized guinea pigs; type: functional, Heart left ventricle; procedure, shortened: as §3
Cavia porcellus [24] = test: Effect on heart rate 0(mins) after intravenous administration in anesthetized guinea pigs.; type: functional; procedure, shortened: as §3
Cavia porcellus [25] = test: Effect on collapse time of antigen-induced bronchospasm in passively sensitized guinea pigs (at 25 mg/kg, po).MCT for untreated animals is 254+/-18.; type: functional

Structure (SMILES) | IC50 (Cavia porcellus [1]) [µM] | MLD (Mus musculus) [mg/kg] | further results
Cn1cnc2c(=O)n(Cc3ccccc3)c3ccccc3c21 | > 30 | – | –
CCCCn1c(=O)c2nc(-c3ccc(OC)cc3)n(C)c2c2ccccc21 | > 30 | – | –
CCCCn1c(=O)c2ncn(C)c2c2ccc(Cl)cc21.Cl | 1.52 | > 300 | MCT (Cavia porcellus [2]): 289 s
CCCCn1c(=O)c2ncn(C)c2c2ccccc21 | 0.25 | > 300 | LV dP/dtmax (Cavia porcellus [3]): 99.4%; MCT (Cavia porcellus [4]): 342 s; LV dP/dtmax (Cavia porcellus [5]): 100%; LV dP/dtmax (Cavia porcellus [6]): 91.6%; IC50 (Cavia porcellus [7]): 27.2 µM; IC50 (Cavia porcellus [8]): 2.12 µM; IC50 (Cavia porcellus [9]): 9.19 µM; LV dP/dtmax (Cavia porcellus [10]): 98.9%; Heart rate (Cavia porcellus [11]): 100%; Heart rate (Cavia porcellus [12]): 98.5%; Heart rate (Cavia porcellus [13]): 101%; Heart rate (Cavia porcellus [14]): 101%; ED50 (Cavia porcellus [15]): 0.42 mg/kg; ED50 (Cavia porcellus [16]): 44.9 mg/kg
CCCCn1c(=O)c2nc(-c3ccccc3)n(C)c2c2ccccc21 | > 30 | – | –
CCCCn1c(=O)c2nc(-c3ccc(Cl)c(Cl)c3)n(C)c2c2ccccc21 | > 30 | – | –
C=CCCn1c(=O)c2ncn(C)c2c2ccccc21 | 5.62 | 200 | MCT (Cavia porcellus [2]): 342 s
Cn1cnc2c(=O)n(C3CCCC3)c3ccccc3c21 | 6.58 | 300 | –
CCCCn1c(=O)c2ncn(C)c2c2cc(OC)c(OC)cc21 | > 30 | – | –
CCCCn1c2c(c3c(ncn3C)c1=O)CCCC2 | > 30 | – | –
Cn1c(=O)c2[nH]cnc2n(C)c1=O.Cn1c(=O)c2[nH]cnc2n(C)c1=O.NCCN [AMINOPHYLLINE] | 16.7 | – | LV (Cavia porcellus [17]): 116%; Heart rate (Cavia porcellus [18]): 108%; Heart rate (Cavia porcellus [19]): 105%; Heart rate (Cavia porcellus [20]): 105%; IC50 (Cavia porcellus [7]): 37.7 µM; IC50 (Cavia porcellus [8]): 33.2 µM; IC50 (Cavia porcellus [9]): 23.6 µM; LV (Cavia porcellus [21]): 100%; LV (Cavia porcellus [22]): 125%; LV (Cavia porcellus [23]): 117%; ED50 (Cavia porcellus [15]): 7.8 mg/kg; ED50 (Cavia porcellus [16]): 51.7 mg/kg; Heart rate (Cavia porcellus [24]): 100%
Cn1c(=O)c2nc[nH]c2n(C)c1=O.O [THEOPHYLLINE] | 6.52 | – | MCT (Cavia porcellus [25]): 389 s
CCCCn1c(=O)c2ncn(-c3ccccc3)c2c2ccccc21 | > 30 | – | –
CCCCn1c(=O)c2nnn(C)c2c2ccccc21 | 1.58 | > 300 | MCT (Cavia porcellus [2]): 296 s
CCCCn1c(=O)c2ncn(C(C)C)c2c2ccccc21 | 2.6 | > 300 | MCT (Cavia porcellus [25]): 425 s
CCCCn1c(=O)c2ncn(CC)c2c2ccccc21 | 4.9 | > 300 | –
CCCn1c(=O)c2ncn(C)c2c2ccccc21 | 10.7 | 300 | –
CCCCn1c(=O)c2ncn(Cc3ccccc3)c2c2ccccc21 | > 30 | – | –
CCCCn1c(=O)c2nc(-c3ccco3)n(C)c2c2ccccc21 | > 30 | – | –
Cn1cnc2c(=O)n(Cc3ccco3)c3ccccc3c21 | > 30 | – | –
CCCCn1c(=O)c2nc(S)n(C)c2c2ccccc21 | 8.2 | > 300 | –
CCCCn1c(=O)c2ncn(CCC)c2c2ccccc21 | 3.99 | > 300 | –
CCCCn1c(=O)c2ncn(C)c2c2cc(C)ccc21 | 7.97 | > 300 | MCT (Cavia porcellus [2]): 356 s
CCCCn1cnc2c(=O)n(CCCC)c3ccccc3c21 | 5.47 | > 300 | MCT (Cavia porcellus [2]): 504 s

Further lines, with some results ahead:

IC50 (Cavia porcellus [1]) [µM] | Structure (SMILES) | MLD (Mus musculus) [mg/kg] | further results
> 30 | COCCn1c(=O)c2ncn(C)c2c2ccccc21 | – | –
> 30 | CCn1c(=O)c2ncn(C)c2c2ccccc21 | – | –
> 30 | CCCCn1c(=O)c2nc(O)n(C)c2c2ccccc21 | – | –
> 30 | CCCCn1c(=O)c2ncn(C)c2c2cc(Cl)ccc21 | – | –
> 30 | CCCCCn1c(=O)c2ncn(C)c2c2ccccc21 | – | –
> 30 | Cn1cnc2c(=O)n(CC(=O)O)c3ccccc3c21 | – | –
> 30 | Cn1cnc2c(=O)n(C)c3ccccc3c21 | – | –
> 30 | CCCCn1c(=O)c2ncn(C)c2c2c(C)cccc21 | – | –
> 30 | CC(C)Cn1c(=O)c2ncn(C)c2c2ccccc21 | – | –
> 30 | CCCCn1c(=O)c2nc(C)n(C)c2c2ccccc21 | – | –
